An excerpt weighted towards active compounds, which were near 2.9% of everything screened.
A3G deaminase: APOBEC3G DNA deaminase inhibitors, primary screen, biochemical, fluorescence, single-stranded DNA substrate, uHTS; recombinant A3G, ssDNA deamination FAM/TAMRA fluorescence; DNA dC->dU-editing enzyme APOBEC-3G (Homo sapiens), Q9HC16; inhibition, % at 20 µM; AID 493012, 2011; 330,000 tested, 0.28% active;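 active = inhibition of at least 40% at 20 µM, with no more than 30% in the related APOBEC3A deaminase screen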;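 note: plate controls were DMSO wells with A3G for no effect and wells lacking A3G enzyme for full effect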
HCV core dimer: inhibitors of HCV core protein dimerization, primary screen, biochemical, TR-FRET, high-throughput. TR-FRET GST/Flag-core106 dimerization, 1536-well. inhibition, % at 5 µM. 300,000 tested, 0.33% active. AID 1899, 2009;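 active = inhibition above the mean of all tested compounds plus 3 SD, set per screening campaign, cut at about 45% in these data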
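Material: Tagged HCV core106 pair (GST and Flag) | Amount: GST-core106 13.5 nM, Flag-core106 17 nM | Medium: KF-containing HEPES buffer, pH 7.45, DTT, CHAPS, BSA | Reagent: Eu donor and XL665 acceptor anti-tag antibodies | Schedule: 4 h at 22.5 °C | Technique: Time-resolved FRET, ex 340 nm, em 617 and 671 nm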
ABHD5 PLIN5 PPI: ABHD5-PLIN5 interaction inhibitors, primary screen, cell lysate, split luciferase complementation, luminescence | Perilipin-5 (Homo sapiens) + 1-acylglycerol-3-phosphate O-acyltransferase ABHD5 (Homo … | Split G. princeps luciferase complementation, 4 h | inhibition, % at 4 µM | 360,000 tested, 0.78% active;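 active = inhibition above the mean inhibition across every tested compound plus 3 SD, cut at about 22% in these data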;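 note: 0% = DMSO only wells and the 100% control is not disclosed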
Target sequence (Q00G26 whole entry, looked up): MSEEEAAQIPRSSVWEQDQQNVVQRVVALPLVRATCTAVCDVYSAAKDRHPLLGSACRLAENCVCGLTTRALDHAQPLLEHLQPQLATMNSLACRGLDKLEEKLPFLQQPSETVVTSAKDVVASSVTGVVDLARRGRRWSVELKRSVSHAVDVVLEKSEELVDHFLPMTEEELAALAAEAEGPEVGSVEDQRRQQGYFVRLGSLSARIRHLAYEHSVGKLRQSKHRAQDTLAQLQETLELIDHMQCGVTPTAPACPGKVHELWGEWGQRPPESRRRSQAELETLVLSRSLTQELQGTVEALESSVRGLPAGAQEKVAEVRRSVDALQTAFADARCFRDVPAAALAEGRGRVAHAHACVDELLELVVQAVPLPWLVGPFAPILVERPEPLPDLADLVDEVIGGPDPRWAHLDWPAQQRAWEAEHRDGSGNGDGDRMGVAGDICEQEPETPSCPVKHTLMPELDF
Target sequence (Q8WTS1 whole entry, looked up): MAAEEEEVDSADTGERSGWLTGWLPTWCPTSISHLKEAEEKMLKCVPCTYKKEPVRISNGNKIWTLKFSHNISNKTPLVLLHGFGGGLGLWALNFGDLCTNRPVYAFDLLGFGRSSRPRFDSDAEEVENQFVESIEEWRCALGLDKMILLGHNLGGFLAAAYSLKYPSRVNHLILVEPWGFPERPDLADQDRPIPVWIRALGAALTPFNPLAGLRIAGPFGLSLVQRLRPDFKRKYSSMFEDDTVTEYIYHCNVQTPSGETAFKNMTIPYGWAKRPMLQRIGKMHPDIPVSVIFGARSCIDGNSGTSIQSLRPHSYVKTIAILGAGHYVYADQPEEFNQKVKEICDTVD
PRMT1 inh: PRMT1 methyltransferase inhibitors, primary screen, biochemical, fluorescence polarization. Protein arginine N-methyltransferase 1 (Homo sapiens), Q99873. recombinant PRMT1, activity-based probe fluorescence polarization. inhibition, % at 2.79 µM. 370,000 tested, 1.3% active. AID 652257, 2013;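 active = inhibition above about 21% made by adding two undisclosed values, limit read from the data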
NS3 helicase inh: inhibitors of HCV NS3 helicase, primary screen, biochemical, Cy5 molecular beacon fluorescence; 290,000 tested, 0.56% active; NS3 helicase DNA unwinding; Hepatitis C virus NS3 helicase; inhibition, % at 10.9 µM;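 active = inhibition above the mean of all tested compounds plus 3 SD, set per campaign, cut at about 35% in these data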;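 note: 0% = DMSO wells and 100% = thioflavine S control wells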
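Compound dosing – single dose, 10.9 µM nominal final, DMSO 0.8% final · System – NS3 helicase fragment of HCV · Buffer or medium – MOPS pH 6.5, MgCl2, DTT, Tween20, BSA · Signal – Cy5 beacon fluorescence read at start and 1 h · Also added – annealed dual-labelled DNA beacon duplex, ATP-started · Schedule – 1 h at 25 °C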
A3A deaminase: APOBEC3A ssDNA deaminase inhibitors, primary screen, selectivity assay for APOBEC3G inhibitor project, biochemical, FAM/TAMRA oligo cleavage fluorescence. DNA dC->dU-editing enzyme APOBEC-3A (Homo sapiens), P31941. recombinant A3A, FAM/TAMRA ssDNA deamination fluorescence. 330,000 tested, 0.41% active. AID 493011, 2011. inhibition, % at 20 µM;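 active = at least 40% inhibition at 20 µM here, with at most 30% in a related deaminase screen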;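 note: plate controls were A3A with DMSO for no effect and wells lacking A3A enzyme for full effect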
* hit, by the source's call; . = no result shown.

SMILES	A3G deaminase	HCV core dimer	ABHD5 PLIN5 PPI	PRMT1 inh	NS3 helicase inh	A3A deaminase
COc1ccc(C(CC(=O)c2ccc(C)cc2)Sc2ccccc2N)cc1 (stereo not drawn)	.	.	-4	24*	.	.
O=c1c(-c2cccs2)nc2ccccc2n1C(c1ccccn1)c1nc2ccccc2[nH]1 (stereo not drawn)	.	.	14	1	.	.
Cc1ccc2nc3sc(C(=O)NCc4ccco4)c(N)c3cc2c1	14	53*	10	4	12	7
N#CCCN(C(=O)CSc1ccc2c(c1)OCCO2)c1ccccc1	-3	1	-15	22*	-9	-1
COc1cccc(N2CCN(c3nc(C)cc(=O)[nH]3)CC2)c1	-15	-1	0	1	9	-9
N=c1c(C(=O)NCc2ccco2)cc2c(=O)n3ccccc3nc2n1CCc1ccccc1	2	52*	21	7	-5	-13
CCOC(=O)c1sc(N(Cc2ccccc2)C(=O)CCl)nc1C	-6	5	5	22*	1	-3
O=C(/C=C/c1ccco1)NC(=S)Nc1ccccc1	2	7	9	23*	24	5
Cc1ccc(C)n1-c1cccc(N)c1	1	64*	.	.	1	-2
CCCC[C@@H]1Cc2[nH][nH]c(=O)c2[C@@H](c2ccc(Cl)cc2)O1	.	.	23*	-1	.	.
Cc1ccc2cc3c(N)c(C(=O)N4CCOCC4)sc3nc2c1	-12	-28	-2	6	5	-5
O=C(Nc1ccccc1C(=O)Nc1nccs1)c1ccccc1	.	.	4	2	.	.
O=[N+]([O-])c1cccc(-c2ccc(C(=S)N3CCOCC3)o2)c1	-3	11	-3	0	18	-2
Cc1cc(NS(=O)(=O)c2ccc(NC(=O)CSc3nnc(-c4ccc(Cl)cc4)n3Cc3ccco3)cc2)nc(C)n1	.	.	.	1	.	.
COc1cc(NC(=O)c2ccccc2F)ccc1NC(=O)c1cc2ccccc2o1	-7	.	3	0	0	-6
O=C(Nc1ccc(Cl)cc1)Nc1ccccc1Sc1ncc([N+](=O)[O-])s1	-2	0	-19	50*	21	1
N#Cc1cc(-c2ccccc2)nn1-c1ccccc1	24	-8	2	23*	-7	0
Cc1ccc(-c2ccc(C(=O)NCc3ccc(Cl)cc3)o2)c2ccccc12	-6	22	22*	1	17	-3
O=C1c2ccccc2C(Nc2cccnc2)N1Cc1ccc2c(c1)OCO2 (stereo not drawn)	-7	4	-5	6	-1	-4
NC(Cc1ccc(Cl)cc1)c1csc(Nc2ccc(C(F)(F)F)cn2)n1 (stereo not drawn)	.	.	-5	-2	.	.
Cc1nc(NC(=O)CSc2nc(N)cc(N)n2)sc1C	-8	-1	-8	-3	3	-2
Cc1ccc2[nH]c(C)c(/C=C/c3cc[n+](C)cc3)c2c1	-36	.	9	-44	-23	34
COc1cccc(C(=O)/C=C/c2ccc(SC)cc2)c1	-3	-7	23*	0	-7	0
Cc1ccc(C(=O)NCC(=O)OCC(=O)c2ccc(Br)s2)cc1	-1	19	-10	-3	.	4
COc1cc(NC(=S)N2CCN(c3ccccn3)CC2)c(OC)cc1Cl	1	-2	-1	22*	3	-2

Assay outcomes deposited in PubChem BioAssay by several laboratories.
